Source: PubChem BioAssay (Sanford-Burnham Center for Chemical Genomics)
ATG4B inhibitor: inhibitors of human ATG4B cysteine protease; Q9Y4P1; inhibition, % at 8.33 µM; hit rate 0.51% among 340,000; AID 504462; ATG4B cleavage of LC3-PLA2, NBD-HPC fluorescence, 1 h; in the data active means inhibition above about 40%
Target sequence (Q9Y4P1 whole entry, looked up): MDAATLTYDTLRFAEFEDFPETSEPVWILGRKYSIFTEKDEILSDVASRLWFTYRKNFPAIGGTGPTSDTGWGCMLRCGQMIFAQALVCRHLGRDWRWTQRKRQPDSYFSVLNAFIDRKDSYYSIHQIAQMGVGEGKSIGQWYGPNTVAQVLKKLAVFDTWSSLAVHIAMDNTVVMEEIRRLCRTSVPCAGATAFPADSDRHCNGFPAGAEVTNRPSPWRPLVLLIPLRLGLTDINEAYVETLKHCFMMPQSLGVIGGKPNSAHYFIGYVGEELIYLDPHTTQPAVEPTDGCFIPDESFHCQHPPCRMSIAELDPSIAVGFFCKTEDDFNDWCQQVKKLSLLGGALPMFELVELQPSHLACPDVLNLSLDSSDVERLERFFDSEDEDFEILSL
MT1-MMP act inh: MT1-MMP (human) activation inhibition; GFP/RFP ratio change, % at 20 µM; HT1080 RFP-PRO-GFP cells, GFP/RFP ratio fluorescence, overnight; percent of plate control window, DMSO zero; hit rate 0.061% among 360,000; P50281;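 active means GFP/RFP ratio change of at least 30% with cell ATP level not reduced by more than half and red fluorescence within 50% of control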
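Material: RFP-PRO-GFP reporter HT1080 cells. Dosing: single-point 20 µM compound, 1% DMSO. Controls: DMSO and RFP-L50D-GFP cell wells. Timing: cells overnight before dosing, compound overnight, 37 °C, 5% CO2. Measure: GFP/RFP fluorescence ratio.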
SKN-1 inh: inhibitors of C. elegans SKN-1 | C. elegans VP596 Pgst-4::GFP/RFP ratio, acrylamide-induced, 24 h | inhibition, % at 21.8 µM | hit rate 0.49% among 360,000;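 active means interference check ratio from 0.5 to 1.5 plus GFP to RFP signal ratio inhibition reaching or exceeding a fixed threshold, cut at about 30% in these data, passing the limit was not always enough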
MPTP inh: permeability transition pore inhibition; hit rate 1.4% among 360,000; isolated mouse mitochondria, Ca2+ swelling absorbance, 30 min; inhibition, % at 10 µM;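 active means inhibition of 50% or more, scaled per plate between neutral and stimulator controls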
Rh123 counter: Rhodamine 123 counter-screen of mitochondrial pore hits. shares compounds with MPTP inh. isolated mitochondria, membrane potential, Rhodamine 123 fluorescence. inhibition, % at 10 µM. hit rate 78% among 5,000; in the data active means inhibition above about 22%
MPTP abs DR: dose response confirmation of mitochondrial permeability transition pore inhibitors; IC50, µM; AID 651561; isolated mitochondria swelling, absorbance; shares compounds with MPTP inh; hit rate 58% among 780; in the data active means IC50 below about 20 µM
MPTP counter DR: active in counter-screen for permeability transition pore inhibitors. shares compounds with MPTP inh. isolated mitochondria counterscreen, fluorescence read-out. IC50, µM. hit rate 49% among 780; in the data active means IC50 below about 80 µM
Hits are given with their value; – = inactive; · = no result given. In the library only some 2.3% were active in any assay of this set; here they are far more common.

SMILES	ATG4B inhibitor	MT1-MMP act inh	SKN-1 inh	MPTP inh	Rh123 counter	others
Cc1cc(C)cc(-n2cccc2/C=C2/C(=N)N3C(=NC2=O)SN=C3S(C)(=O)=O)c1	–	–	–	63	50
COC(=O)c1sc(NC(=O)c2ccc([N+](=O)[O-])o2)c(C#N)c1C	–	–	–	91.7	81.2
CC(=O)c1sc(NC(=O)C=C(C)C)nc1C	–	–	–	–	·
Cc1ccc2c(c1)S/C(=C\c1cccc[n+]1C)N2CCO	–	–	–	–	·
Cc1cc(C(=O)COc2ccccc2C(N)=O)c(C)n1CC1CCCO1 (stereo unspecified)	–	–	–	93	80
CCCc1nc(SCC(=O)Nc2nnc(SCC)s2)c2c(=O)n(C)c(=O)n(C)c2n1	–	–	–	–	·
Cc1cc(Cl)ccc1OCC(=O)Nc1ccncc1	–	–	–	80	79
O=C(Nc1cccc(Cl)c1)c1ccc(F)c(S(=O)(=O)NCc2cccs2)c1	–	–	–	77	84
N#Cc1c(Cl)nsc1NC(=O)c1ccccc1	–	–	–	77.5	89.3
COc1cc(CNCCc2ccc(S(N)(=O)=O)cc2)ccc1OCc1ccc(Cl)cc1	–	–	–	50	–	MPTP abs DR=3.9;MPTP counter DR=15
O=CNc1ccccc1	–	–	–	–	·
COC(=O)c1ccc2nc(Nc3nc4ccc(F)cc4s3)sc2c1	–	–	–	89.2	71.7
CC(=O)OCC(=O)C1CCC2C3CC=C4CC(O)CCC4(C)C3CCC12C (stereo unspecified)	–	–	–	–	·
c1ccc2c(c1)oc1c(N3CCOCC3)ncnc12	–	–	–	–	·
CCN(CC)CCCNc1ccc(-c2nnc(-c3ccc(OCC(C)C)cc3)o2)cn1	–	·	–	91	–
CCCOc1ccc(CSCCNC(=S)Nc2ccccc2)cc1	–	–	–	95	94
Cc1nonc1OCCNc1ccc([N+](=O)[O-])cc1[N+](=O)[O-]	–	–	–	–	·
CN(C)c1ccc(N=C/C=C2/N(C)c3ccccc3C2(C)C)cc1	–	–	–	82.3	52.0
CCC(C)(C)NC(=S)Nc1ccc(-c2nc3ccc(C)cc3s2)cc1	–	–	–	85	34
Cc1cc(Cl)ccc1OCC(=O)Nc1ccccc1NS(=O)(=O)c1cccs1	–	–	–	52	78
CC(NC(=S)NCCN1CCOCC1)C12CC3CC(CC(C3)C1)C2 (stereo unspecified)	–	–	–	–	·
COc1cccc(/C=N/Nc2snc(SC)c2C#N)c1O	–	–	–	99	86
COC(=O)c1cccc(NC(=S)NCc2ccc(Cl)cc2)c1	–	–	–	94	107
COc1cccc(C(=O)COc2ccc(NC(=O)c3ccccc3)cc2)c1	–	–	–	–	·
CN1CCC2(CC1)Nc1nc(SCc3ccc(Cl)cc3)nn1C1=C2CN(C)CC1	–	–	–	63	–	MPTP abs DR=9.7;MPTP counter DR=–
SMILES	ATG4B inhibitor	MT1-MMP act inh	SKN-1 inh	MPTP inh	Rh123 counter	others
COc1ccc(C(C)=NNS(=O)(=O)c2ccc(C)cc2)cc1OC	·	–	–	–	·
COc1ccc(NC(=O)COC(=O)c2cc(C)oc2C)c([N+](=O)[O-])c1	–	–	–	–	·
COc1ccc(CCNC(=O)c2coc(=O)c(Br)c2)cc1	–	·	·	·	·
O=C(C=P(c1ccccc1)(c1ccccc1)c1ccccc1)c1ccccc1-c1ccccc1C(=O)C=P(c1ccccc1)(c1ccccc1)c1ccccc1	–	–	–	93.9	98.7
COc1cc([N+](=O)[O-])ccc1NC(=S)Nc1cc(C(=O)OC(C)C)cc(C(=O)OC(C)C)c1	–	–	–	92	84
COC(=O)c1cccc(NC(=S)Nc2cc(Cl)ccc2OC)c1	–	–	–	–	·
CCN1/C(=C/c2ccc3cccc(C)c3[n+]2CC)Sc2ccccc21	–	–	49	101	89
COC(=O)c1cccc(NS(=O)(=O)c2ccc(OC)cc2)c1C	–	–	–	–	·
COC(=O)c1cc(=O)nc(NN=Cc2ccco2)s1	·	–	–	–	·
CC(C)(C)c1ccc(S(=O)(=O)Nc2ccc(Cc3ccncc3)cc2)cc1	–	–	–	73	74
Cc1cc(OCC(=O)Nc2ccncc2)ccc1Br	–	–	–	59	111
Cc1ccc2[nH]c(CNC(=O)C3CCCCC3)cc2c1	–	–	–	–	·
CCC(C)(C)NC(=O)c1ccc2c(c1)N(CC(=O)NC1CCCC1)C(=O)C(C)(C)O2	–	–	–	–	·
CCc1ccc(NC(=O)c2ccc(F)c(S(=O)(=O)N(CC)c3ccccc3)c2)cc1	–	–	–	62	76
COCn1ccnc1C(O)(c1ccc(OC)cc1)c1ccc(OC)cc1	–	–	–	–	·
COC(=O)c1ccc(COc2ccc(/C=N/N3CCN(C)CC3)cc2)cc1	–	–	–	–	·
CCC1SC(CC)C(=O)N(CC(=O)Nc2ccc3c(c2)OCO3)C1=O (stereo unspecified)	–	–	–	–	·
CCN(C(=O)CSc1nc(C)nc2sc(C)c(C)c12)c1ccc(F)cc1	–	–	–	–	·
CC(C)(C)[C@H]1COC(=O)[C@H](NC(=O)OCC2c3ccccc3-c3ccccc32)C/C=C\C[C@@H](CC(=O)N[C@H](CO)Cc2ccccc2)C(=O)N1	–	–	–	–	·
Cc1cc(Cl)ccc1NC(=S)NC1CCCC1	–	–	–	–	·
Cc1cccc(S(=O)(=O)C(C#N)c2nc3ccccc3nc2N2CC(C)OC(C)C2)c1 (stereo unspecified)	–	–	–	56	71
CCc1ccc(Nc2nnc(SCC(=O)NCCN3C(=O)CSC3=O)s2)cc1	–	–	–	–	·
CNc1nc2cc([N+](=O)[O-])c([N+](=O)[O-])cc2nc1NC	–	–	–	105	94
Cc1cc2cc(CNC(=O)Cc3cccs3)ccc2n1C	–	–	–	–	·
O=C(c1ccccc1)N1N=C(c2cccs2)CC1c1ccccc1O (stereo unspecified)	–	–	–	–	·
Cc1c(NC(=O)/C(C#N)=C/c2ccc(-c3cccc(Cl)c3)o2)c(=O)n(-c2ccccc2)n1C	–	–	–	–	·
Cc1ccc(NC(=S)NCCSc2ccc(Cl)cc2)c(C)c1	–	–	–	81	87
O=C(NC(=S)Nc1nc2c(s1)CSc1ccccc1-2)c1ccccc1	–	–	–	95	91
CN(C)CCNC(=O)Nc1ccc(Cl)c(Cl)c1	–	–	–	71.0	94.3
